From ChEMBL document CHEMBL2417369, “Synthesis and evaluation of heteroaryl substituted diazaspirocycles as scaffolds to probe the ATP-binding site of protein kinases” (Bioorg Med Chem, 2013)

What was measured:
[1] = molecular target: Protein kinase C (PKC) (Homo sapiens) (UniProt O94806+P41743+P17252+P05129+Q05655+P05771+Q05513+Q02156+P24723+Q15139+Q04759); test: Inhibition of PKC (unknown origin) at 30 uM by microfluidic mobility shift assay relative to control
How it was run: (§1)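 Single-point screen in a 24-enzyme kinase panel using a microfluidic assay. Each compound was tested at […] with ATP at roughly the Km for each enzyme. The pan-AGC inhibitor H-89 served as an internal control on every plate.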

[2] = molecular target: T1, Aurora kinase A (Homo sapiens) (UniProt O14965); test: Inhibition of AURA (unknown origin) at 30 uM by microfluidic mobility shift assay relative to control; how it was run: as §1
T1 sequence (whole entry): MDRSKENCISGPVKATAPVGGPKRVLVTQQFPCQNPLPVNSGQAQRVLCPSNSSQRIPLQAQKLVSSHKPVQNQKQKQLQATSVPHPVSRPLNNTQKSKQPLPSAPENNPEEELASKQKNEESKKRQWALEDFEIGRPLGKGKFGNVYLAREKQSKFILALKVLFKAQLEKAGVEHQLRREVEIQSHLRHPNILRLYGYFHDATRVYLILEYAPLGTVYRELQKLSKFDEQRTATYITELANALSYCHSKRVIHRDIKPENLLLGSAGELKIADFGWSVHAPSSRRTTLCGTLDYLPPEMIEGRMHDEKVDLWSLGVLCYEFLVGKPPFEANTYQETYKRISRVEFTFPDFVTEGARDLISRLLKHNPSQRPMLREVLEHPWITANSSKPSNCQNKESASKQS

[3] = molecular target: Ribosomal protein S6 kinase alpha-5 (Homo sapiens, UniProt O75582); test: Inhibition of MSK1 (unknown origin) at 30 uM by microfluidic mobility shift assay relative to control; how it was run: as §1
[4] = molecular target: Mitogen-activated protein kinase 1 (Homo sapiens, UniProt P28482); test: Inhibition of ERK2 (unknown origin) at 30 uM by microfluidic mobility shift assay relative to control; how it was run: as §1
[5] = molecular target: Glycogen synthase kinase-3 beta (Homo sapiens, UniProt P49841); test: Inhibition of GSK3beta (unknown origin) at 30 uM by microfluidic mobility shift assay relative to control; how it was run: as §1
[6] = molecular target: Proto-oncogene tyrosine-protein kinase Src (Homo sapiens, UniProt P12931); test: Inhibition of SRC (unknown origin) at 30 uM by microfluidic mobility shift assay relative to control; how it was run: as §1
[7] = molecular target: RAC-beta serine/threonine-protein kinase (Homo sapiens, UniProt P31751); test: Inhibition of AKT2 (unknown origin) at 30 uM by microfluidic mobility shift assay relative to control; how it was run: as §1
RAC-beta serine/threonine-protein kinase, sequence (P31751 whole entry): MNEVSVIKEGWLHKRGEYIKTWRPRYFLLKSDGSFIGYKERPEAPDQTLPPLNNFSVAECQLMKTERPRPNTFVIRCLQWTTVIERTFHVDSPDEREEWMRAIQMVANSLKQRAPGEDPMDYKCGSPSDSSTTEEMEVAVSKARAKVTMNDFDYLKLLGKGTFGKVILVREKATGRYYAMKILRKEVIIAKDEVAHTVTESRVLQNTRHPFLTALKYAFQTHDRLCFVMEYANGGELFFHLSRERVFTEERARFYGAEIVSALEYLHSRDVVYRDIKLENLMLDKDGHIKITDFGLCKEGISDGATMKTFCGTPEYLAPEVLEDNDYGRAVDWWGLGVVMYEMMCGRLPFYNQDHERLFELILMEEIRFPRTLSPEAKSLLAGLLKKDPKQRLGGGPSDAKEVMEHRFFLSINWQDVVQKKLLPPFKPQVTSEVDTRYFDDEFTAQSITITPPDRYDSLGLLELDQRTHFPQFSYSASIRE

Ribosomal protein S6 kinase alpha-5, sequence (O75582 whole entry, looked up): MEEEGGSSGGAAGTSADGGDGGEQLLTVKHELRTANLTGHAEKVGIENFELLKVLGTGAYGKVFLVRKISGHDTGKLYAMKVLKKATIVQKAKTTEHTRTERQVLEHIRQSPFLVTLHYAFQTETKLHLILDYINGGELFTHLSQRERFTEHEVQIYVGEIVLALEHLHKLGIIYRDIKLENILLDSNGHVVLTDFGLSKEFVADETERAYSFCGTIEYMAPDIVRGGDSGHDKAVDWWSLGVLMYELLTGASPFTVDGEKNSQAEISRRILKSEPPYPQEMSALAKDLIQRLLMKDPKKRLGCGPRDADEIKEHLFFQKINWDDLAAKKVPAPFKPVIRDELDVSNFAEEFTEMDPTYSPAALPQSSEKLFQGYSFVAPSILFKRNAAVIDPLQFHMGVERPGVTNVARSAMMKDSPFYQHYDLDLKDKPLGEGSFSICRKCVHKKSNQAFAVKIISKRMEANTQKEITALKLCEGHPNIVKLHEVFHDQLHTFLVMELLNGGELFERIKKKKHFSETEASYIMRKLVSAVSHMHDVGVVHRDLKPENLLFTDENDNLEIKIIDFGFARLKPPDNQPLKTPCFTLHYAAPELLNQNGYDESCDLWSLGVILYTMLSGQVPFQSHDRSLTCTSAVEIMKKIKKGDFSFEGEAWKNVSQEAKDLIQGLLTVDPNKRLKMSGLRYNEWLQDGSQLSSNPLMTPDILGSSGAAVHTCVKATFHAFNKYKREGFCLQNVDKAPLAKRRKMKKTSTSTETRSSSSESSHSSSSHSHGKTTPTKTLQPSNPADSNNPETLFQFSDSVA
Mitogen-activated protein kinase 1, sequence (P28482 whole entry): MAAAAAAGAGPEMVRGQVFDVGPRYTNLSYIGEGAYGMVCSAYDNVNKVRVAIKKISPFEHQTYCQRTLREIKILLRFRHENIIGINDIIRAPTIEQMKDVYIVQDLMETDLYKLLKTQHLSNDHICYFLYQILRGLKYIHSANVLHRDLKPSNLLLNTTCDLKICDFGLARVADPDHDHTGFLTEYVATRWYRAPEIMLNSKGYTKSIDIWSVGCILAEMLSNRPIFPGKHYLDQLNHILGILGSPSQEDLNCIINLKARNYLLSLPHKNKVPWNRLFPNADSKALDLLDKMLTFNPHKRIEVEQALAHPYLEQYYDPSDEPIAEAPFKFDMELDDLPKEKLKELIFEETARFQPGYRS
Proto-oncogene tyrosine-protein kinase Src, sequence (P12931 2-536 limits assumed): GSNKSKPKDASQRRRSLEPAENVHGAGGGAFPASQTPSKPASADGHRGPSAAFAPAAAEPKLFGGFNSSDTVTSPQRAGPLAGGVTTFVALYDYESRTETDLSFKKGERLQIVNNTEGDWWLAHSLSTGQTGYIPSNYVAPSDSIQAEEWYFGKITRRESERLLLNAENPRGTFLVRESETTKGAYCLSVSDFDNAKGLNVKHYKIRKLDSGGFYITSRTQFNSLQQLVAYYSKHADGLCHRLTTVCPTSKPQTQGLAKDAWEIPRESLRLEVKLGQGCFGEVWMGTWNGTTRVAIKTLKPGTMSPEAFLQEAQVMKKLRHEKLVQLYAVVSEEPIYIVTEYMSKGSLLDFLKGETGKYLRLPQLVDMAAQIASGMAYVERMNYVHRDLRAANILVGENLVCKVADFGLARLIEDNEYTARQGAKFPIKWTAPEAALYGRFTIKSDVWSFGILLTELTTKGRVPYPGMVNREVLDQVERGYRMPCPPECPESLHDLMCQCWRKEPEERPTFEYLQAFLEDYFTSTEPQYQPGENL
Glycogen synthase kinase-3 beta, sequence (P49841 whole entry, looked up): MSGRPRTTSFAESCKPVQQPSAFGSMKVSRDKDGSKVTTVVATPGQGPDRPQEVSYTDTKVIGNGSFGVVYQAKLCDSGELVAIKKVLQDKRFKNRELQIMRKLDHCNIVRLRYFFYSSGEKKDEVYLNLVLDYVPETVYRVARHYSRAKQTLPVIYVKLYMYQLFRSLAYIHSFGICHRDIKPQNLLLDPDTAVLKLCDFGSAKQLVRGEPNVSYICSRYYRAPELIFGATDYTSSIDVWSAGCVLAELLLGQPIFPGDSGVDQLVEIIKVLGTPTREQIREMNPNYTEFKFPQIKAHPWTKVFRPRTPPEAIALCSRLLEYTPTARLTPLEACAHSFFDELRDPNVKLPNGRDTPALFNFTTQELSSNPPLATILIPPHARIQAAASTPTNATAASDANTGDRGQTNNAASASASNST

Structure (SMILES) | inhibition [1] [%] | inhibition [2] [%] | inhibition [3] [%] | inhibition [4] [%] | inhibition [5] [%] | inhibition [6] [%] | inhibition [7] [%]
O=S(=O)(c1cccc2cnccc12)N1CCC2(CCCN2)CC1 | 22 | 43 | 85 | 7 | 20 | 10 | 11
c1nc(N2CCCC3(CCNCC3)C2)c2nc[nH]c2n1 | 21 | 70 | 89 | 28 | 32 | 19 | 26
O=S(=O)(c1cccc2cnccc12)N1CCCC12CCNCC2 | 5 | 27 | 47 | 0 | 9 | 5 | 13
NC1(Cc2ccccc2)CCN(c2ncnc3[nH]cnc23)CC1 | 0 | 96 | 73 | 67 | 53 | 63 | 74
c1nc(N2CCC3(CCNC3)CC2)c2nc[nH]c2n1 | 26 | 59 | 94 | 38 | 39 | 61 | 70
O=S(=O)(c1cccc2cnccc12)N1CCC2(CCCNC2)CC1 | 9 | 24 | 36 | 13 | 5 | 35 | 14
c1nc(N2CCCC3(CCCNC3)C2)c2nc[nH]c2n1 (stereo not given) | 3 | 34 | 71 | 15 | 15 | 5 | 37
CNC(=O)C1CCC2(CCN(c3ncnc4[nH]cnc34)CC2)NC1 (racemic) | 0 | 74 | 80 | 30 | 17 | 24 | 41
O=C(C1CCC2(CCN(c3ncnc4[nH]cnc34)CC2)NC1)N1CCOCC1 (racemic) | 18 | 72 | 62 | 20 | 9 | 15 | 25
O=S(=O)(c1cccc2cnccc12)N1CCC2(CCC(O)CN2)CC1 (racemic) | 0 | 87 | 89 | 8 | 80 | 29 | 14
NC1(Cc2ccccc2)CCN(S(=O)(=O)c2cccc3cnccc23)CC1 | 12 | 43 | 58 | 17 | 19 | 6 | 13
c1nc(N2CCC3(CCCN3)CC2)c2nc[nH]c2n1 | 0 | 55 | 95 | 50 | 19 | 24 | 72
CN(C)C(=O)C1CCC2(CCN(c3ncnc4[nH]cnc34)CC2)NC1 (racemic) | 6 | 69 | 93 | 25 | 7 | 16 | 27
O=C(O)C1CCC2(CCN(c3ncnc4[nH]cnc34)CC2)NC1 (racemic) | 0 | 95 | 51 | 37 | 28 | 20 | 17
OCC1CCC2(CCN(c3ncnc4[nH]cnc34)CC2)NC1 (racemic) | 0 | 84 | 88 | 32 | 21 | 34 | 38
c1nc(N2CCCC23CCNCC3)c2nc[nH]c2n1 | 0 | 18 | 13 | 10 | 43 | 6 | 0
c1nc(N2CCC3(CCCCC3)CC2)c2nc[nH]c2n1 | 2 | 71 | 35 | 18 | 40 | 32 | 6
O=S(=O)(c1cccc2cnccc12)N1CCCC2(CCNCC2)C1 | 4 | 36 | 39 | 2 | 3 | 5 | 17
OC1CCNC2(CCN(c3ncnc4[nH]cnc34)CC2)C1 (racemic) | 0 | 63 | 93 | 32 | 19 | 22 | 59
O=S(=O)(c1cccc2cnccc12)N1CCCC2(CCCNC2)C1 (stereo not given) | 0 | 37 | 38 | 8 | 14 | 21 | 12
O=S(=O)(c1cccc2cnccc12)N1CCC2(CC1)CC(O)CCN2 (racemic) | 0 | 39 | 86 | 9 | 51 | 18 | 13
c1nc(N2CCC3(CCCCN3)CC2)c2nc[nH]c2n1 | 0 | 81 | 88 | 50 | 28 | 25 | 57
O=S(=O)(c1cccc2cnccc12)N1CCC2(CCCCN2)CC1 | 0 | 71 | 76 | 9 | 28 | 12 | 10
OC1CCC2(CCN(c3ncnc4[nH]cnc34)CC2)NC1 (racemic) | 0 | 80 | 89 | 42 | 31 | 38 | 59
c1nc(N2CCC3(CCCNC3)CC2)c2nc[nH]c2n1 | 41 | 67 | 98 | 50 | 49 | 70 | 87
c1nc(N2CCC3(CCCOC3)CC2)c2nc[nH]c2n1 | 7 | 67 | 45 | 35 | 66 | 41 | 6
c1nc(N2CCC3(CCCCO3)CC2)c2nc[nH]c2n1 | 0 | 92 | 49 | 28 | 56 | 49 | 10
O=S(=O)(c1cccc2cnccc12)N1CCC2(CCNC2)CC1 | 0 | 51 | 41 | 4 | 1 | 10 | 17
COC(=O)C1CCC2(CCN(c3ncnc4[nH]cnc34)CC2)NC1 (racemic) | 0 | 64 | 48 | 19 | 12 | 26 | 19
c1ccc(C2CCC3(CCN(c4ncnc5[nH]cnc45)CC3)NC2)cc1 (stereo not given) | 0 | 90 | 78 | 35 | 21 | 33 | 41
